# Measured values taken from ChEMBL document CHEMBL1773067.
# The source made the active and inactive calls. No cut-off for these calls is given here.
# What was measured:
# [1] = target: T1, Phosphotyrosine-protein phosphatase PTPB (Mycobacterium tuberculosis, UniProt P96830); assay: Inhibition of Mycobacterium tuberculosis N-terminal His6-tagged PTPB
# T1 sequence (P96830 whole entry): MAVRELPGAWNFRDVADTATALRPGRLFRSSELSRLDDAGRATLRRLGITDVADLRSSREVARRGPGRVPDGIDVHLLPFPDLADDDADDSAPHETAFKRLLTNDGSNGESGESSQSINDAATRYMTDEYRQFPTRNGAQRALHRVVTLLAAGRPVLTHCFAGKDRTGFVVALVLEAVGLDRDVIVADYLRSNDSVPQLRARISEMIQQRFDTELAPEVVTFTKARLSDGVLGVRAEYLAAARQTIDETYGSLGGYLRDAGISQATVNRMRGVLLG
# [2] = target: T1, Phosphotyrosine-protein phosphatase PTPB; assay: Inhibition of Mycobacterium tuberculosis N-terminal His6-tagged PTPB preincubated with compound for 30 mins before pNPP substrate addition by microplate spectrophotometer analysis
# [3] = target: T2, Phosphotyrosine-protein phosphatase PTPB (Mycobacterium tuberculosis) (UniProt P96830); assay: Inhibition of Mycobacterium tuberculosis N-terminal His6-tagged PTPB at 20 uM using pNPP as substrate
# T2 sequence (whole entry): T1 sequence (P96830 whole entry)
# [4] = target: T1, Phosphotyrosine-protein phosphatase PTPB; assay: Competitive inhibition of Mycobacterium tuberculosis N-terminal His6-tagged PTPB assessed as production of p-nitrophenol from pNPP substrate by Lineweaver-Burk plot analysis
# [5] = target: T2, Phosphotyrosine-protein phosphatase PTPB (Mycobacterium tuberculosis); assay: Inhibition of Mycobacterium tuberculosis PTPB expressed in mouse RAW 264.7 cells assessed as restoration of IFN gamma-induced ERK1/ERK2 phosphorylation after 30 mins by Western blotting; assay type: cell-based
# In short: (§1)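 RAW 264.7 macrophages (DMEM, 10% FBS, 37°C, 5% CO₂) stably expressing HA-tagged mPTPB (electroporation, G418 0.5 mg/ml selection 2 weeks). Cells at 80% confluency lysed in Triton X-100 buffer with phosphatase/protease inhibitors; pERK1/2 detected by western blot.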
# [6] = target: T1, Phosphotyrosine-protein phosphatase PTPB; assay: Inhibition of Mycobacterium tuberculosis PTPB expressed in Escherichia coli after 5 mins by microplate spectrophotometer analysis
# [7] = target: T2, Phosphotyrosine-protein phosphatase PTPB (Mycobacterium tuberculosis); assay: Inhibition of Mycobacterium tuberculosis PTPB expressed in mouse RAW 264.7 cells assessed as restoration of IFN gamma-induced ERK1/ERK2 phosphorylation at 10 uM after 30 mins by Western blotting; assay type: cell-based; in short: as §1
# [8] = target: T2, Phosphotyrosine-protein phosphatase PTPB (Mycobacterium tuberculosis); assay: Inhibition of Mycobacterium tuberculosis PTPB expressed in mouse RAW 264.7 cells assessed as restoration of IFN gamma-induced ERK1/ERK2 phosphorylation at 15 uM after 30 mins by Western blotting; assay type: cell-based; in short: as §1
# [9] = test system: Mycobacterium tuberculosis; assay: Antimycobacterial activity against Mycobacterium tuberculosis H37Rv after 7 days by microplate alamar blue assay; assay type: functional; details: 168 h
# In short: (§2)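 MABA read-out after 7 day incubation in Middlebrook 7H12 medium against replicating M. tuberculosis cultures.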
# J774.A1 = assay: Cytotoxicity at mouse J774A1 cells up to 100 uM after 72 hrs by MTS assay; assay type: cell-based; details: j774.a1, 72 h
# In short: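 J774A.1 cells exposed 72 h; viability from MTS conversion to formazan.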
# [10] = test system: Mycobacterium tuberculosis; assay: Antimycobacterial activity against Mycobacterium tuberculosis Erdman ATCC 35801 after 7 days by microplate alamar blue assay; assay type: functional; details: Erdman ATCC 35801, 168 h; in short: as §2
# [11] = test system: Mycobacterium tuberculosis; assay: Potentiation of IFN-gamma-induced antimycobacterial activity against Mycobacterium tuberculosis Erdman ATCC 35801 infected in mouse J774A.1 cells assessed as decrease in bacterial load at 10 uM after 7 days; assay type: functional, organism-based
# In short: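 J774A.1 macrophages on cover slips infected 1 h at 37°C with M. tuberculosis Erdman (1-3 x10⁵ CFU/ml), rinsed, 16 h at 37°C/5% CO₂, then compound 10 µM with amikacin and IFN-γ 50 U/mL; triplicates. After 7 days cells lysed with 0.25% SDS, dilutions plated on 7H11 agar, colonies counted after 2-3 weeks.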
# [12] = target: T1, Phosphotyrosine-protein phosphatase PTPB; assay: Non-competitive inhibition of Mycobacterium tuberculosis N-terminal His6-tagged PTPB assessed as production of p-nitrophenol from pNPP substrate by Lineweaver-Burk plot analysis
# [13] = target: T2, Phosphotyrosine-protein phosphatase PTPB (Mycobacterium tuberculosis); details: RAW, 5 to 10 uM
Structure (SMILES),IC50 [1],IC50 [2],inhibition [3],also measured
CC(NC(=O)C(=O)NCCc1c[nH]c2ccccc12)C(c1cccs1)N1CCN(c2ccc(F)cc2)CC1 (configuration not stated),12.1 µM,17.5 µM,–,–
O=C1Nc2ccc(S(=O)(=O)N3CCOCC3)c3cccc1c23,–,–,inactive,–
O=C1Nc2ccc(S(=O)(=O)NCCO)c3cccc1c23,–,–,inactive,–
Cc1ccccc1NS(=O)(=O)c1ccc2c3c(cccc13)C(=O)N2,–,–,inactive,–
CC(NC(=O)C(=O)NCc1ccco1)C(c1cccs1)N1CCN(C)CC1 (configuration not stated),–,–,inactive,–
CC(NC(=O)C(=O)NCc1cccnc1)C(c1cccs1)N1CCN(c2ccc(F)cc2)CC1 (configuration not stated),9.1 µM,14 µM,–,Ki [4]: 4 µM; inhibition [5]: Dose-dependent effect; IC50 [6]: 11.5 µM
O=C1Nc2ccc(S(=O)(=O)N(CCO)CCO)c3cccc1c23,–,–,inactive,–
Cc1oc2ccc(NS(=O)(=O)c3ccc4c5c(cccc35)C(=O)N4)cc2c1C(=O)OC(C)C,–,–,inactive,–
O=C1Nc2ccc(S(=O)(=O)Nc3ccc4oc5c(c4c3)CCCC5)c3cccc1c23,10.3 µM,10.8 µM,–,–
CC(NC(=O)C(=O)N1CCCCC1)C(c1cccs1)N1CCN(c2ccc(F)cc2)CC1 (configuration not stated),–,–,inactive,–
CC(NC(=O)C(=O)N1CCCCC1)C(c1cccs1)N1CCN(c2ccccc2)CC1 (configuration not stated),–,–,inactive,–
NS(=O)(=O)c1ccc2c3c(cccc13)C(=O)N2,–,–,inactive,inhibition [7]: inactive
O=C1Nc2ccc(S(=O)(=O)Nc3cc(Cl)c(O)c4ccccc34)c3cccc1c23,15.5 µM,12.8 µM,–,–
CCCCCCCOC(=O)c1c(C)oc2ccc(NS(=O)(=O)c3ccc4c5c(cccc35)C(=O)N4)cc12,19.5 µM,22.8 µM,–,–
CCN1CCN(C(c2cccs2)C(C)NC(=O)C(=O)N2CCOCC2)CC1 (configuration not stated),–,–,inactive,–
CCCCCOC(=O)c1c(C)oc2ccc(NS(=O)(=O)c3ccc4c5c(cccc35)C(=O)N4)cc12,21.1 µM,20.8 µM,–,–
O=C1Nc2ccc(S(=O)(=O)NCc3ccccc3)c3cccc1c23,–,–,inactive,–
COc1ccc(N2CCN(C(c3cccs3)C(C)NC(=O)C(=O)N3CCCCC3)CC2)cc1 (configuration not stated),–,–,inactive,inhibition [8]: inactive
COc1ccccc1CNC(=O)C(=O)NC(C)C(c1cccs1)N1CCN(c2ccc(F)cc2)CC1 (configuration not stated),11.4 µM,15.8 µM,–,–
CC(NS(=O)(=O)c1ccc2c3c(cccc13)C(=O)N2)C1C2CC3CC(C2)CC1C3 (configuration not stated),–,–,inactive,–
COc1ccc(N2CCN(C(c3cccs3)C(C)NC(=O)C(=O)NCc3ccco3)CC2)cc1 (configuration not stated),4.8 µM,6.3 µM,–,Ki [4]: 3.2 µM; MIC [9]: > 100 µM; inhibition [5]: Dose-dependent effect; IC50 [6]: 5.6 µM; Activity (J774.A1): Non-toxic; MIC [10]: > 100 µM; Activity [11]: Active
CCCCc1ccc(NS(=O)(=O)c2ccc3c4c(cccc24)C(=O)N3)cc1,1.2 µM,1.4 µM,–,MIC [9]: > 100 µM; IC50 [6]: 1.3 µM; Ki [12]: 1.1 µM; Activity (J774.A1): Non-toxic; MIC [10]: > 100 µM; Activity [11]: Active; inhibition [13]: Active
CC(NC(=O)C(=O)N1CCCCC1)C(c1cccs1)N1CCN(C)CC1 (configuration not stated),–,–,inactive,–
COc1ccc(N2CCN(C(c3cccs3)C(C)NC(=O)C(=O)N3CCCC3)CC2)cc1 (configuration not stated),–,–,inactive,–
CC(NC(=O)C(=O)NCc1ccc2c(c1)OCO2)C(c1cccs1)N1CCN(c2ccccc2)CC1 (configuration not stated),30.4 µM,25.1 µM,–,–
Cc1cccc(NS(=O)(=O)c2ccc3c4c(cccc24)C(=O)N3)c1C,–,–,inactive,–
CCN1CCN(C(c2cccs2)C(C)NC(=O)C(=O)NCCc2c[nH]c3ccccc23)CC1 (configuration not stated),–,–,inactive,–
CNS(=O)(=O)c1ccc2c3c(cccc13)C(=O)N2,–,–,inactive,–
